Reference: ChEMBL document CHEMBL3232902, “PMPA and PMEA prodrugs for the treatment of HIV infections and human papillomavirus (HPV) associated neoplasia and cancer” (Eur J Med Chem, 2014)

Experiments:
[1] = tested on: Human immunodeficiency virus 1; assay: Antiviral activity against Human immunodeficiency virus 1 3B infected in human CEM cells assessed as inhibition of virus-induced giant cell formation after 4 to 5 days by microscopic analysis; assay type: functional, organism-based, CCRF-CEM
Method in brief: (§1)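 CEM cells (~3×10^5/mL) were infected with 100 CCID50/mL HIV-1 IIIB or HIV-2 ROD with compound dilutions. After 4–5 days at 37°C, syncytium formation was scored microscopically. EC50 is the concentration inhibiting giant cell formation by 50%.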

SiHa [2] = assay: Antiproliferative activity against human SiHa cells infected with HPV-16 after 96 hrs by trypan blue staining-based Neubauer haemocytometric analysis; assay type: functional, cell-based
Method in brief: (§2)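 SiHa and HPV16+ M08 vulval keratinocytes (VIN3 biopsy-derived) were seeded at 4×10^3 cells/well; human epidermal keratinocytes (EpiLife medium) at 3.5×10^4 cells/well. All adhered 24 h, then were exposed to 0.1 and 1 μM compound in replicate for 96 h at 37°C. Cells were trypsinised, resuspended in PBS and counted in 0.4% trypan blue on a haemocytometer.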

L1210 = assay: Cytostatic activity against mouse L1210 cells after 48 hrs by coulter counting analysis; assay type: functional, cell-based
Method in brief: (§3)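 (5-7.5)×10^4 cells/well were incubated with compound at 37°C, for 48 h (L1210) or 72 h (CEM, HeLa), then counted by Coulter counter. IC50 is the concentration inhibiting proliferation by 50%.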

[3] = Antiproliferative activity against human C33A cells after 72 hrs by flow cytometric analysis; assay type: cell-based, C-33-A; conditions: Homo sapiens, C-33-A, 72 h
Method in brief: (§4)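 SiHa (HPV16+), HeLa (HPV18+) and C33A (HPV-) cervical carcinoma lines grown in DMEM with 10% FBS at 37°C, 5% CO2. Seeded 4×10^3 cells/well and left to adhere 24 h. Treated in triplicate with 1, 10 and 100 μM of compound formulated in ~1% DMSO/PBS pH 7.4.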

Vaccinia virus = assay: Antiviral activity against Vaccinia virus Lederle infected in HEL cells assessed as inhibition of virus-induced cytopathicity; assay type: functional, organism-based; conditions: Orthopoxvirus vaccinia
Method in brief: (§5)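 Confluent HEL cell cultures were inoculated with 100 CCID50 of virus in the presence of varying compound concentrations. Cytopathicity or plaque formation was scored once untreated infected controls reached completion. EC50 is the concentration inhibiting virus-induced cytopathicity by 50%.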

HeLa [4] = assay: Cytostatic activity against human HeLa cells after 72 hrs by coulter counting analysis; assay type: functional, cell-based; conditions: Homo sapiens, HeLa, 72 h; method in brief: as §3
HeLa [5] = assay: Antiproliferative activity against human HeLa cells infected with HPV-18 after 72 hrs by flow cytometric analysis; assay type: functional, cell-based; method in brief: as §4
Human alphaherpesvirus 2 = assay: Antiviral activity against Herpes simplex virus G infected in HEL cells assessed as inhibition of virus-induced cytopathicity; assay type: functional, organism-based, strain G; conditions: Human alphaherpesvirus 2, strain G, HEL; method in brief: as §5
SiHa [6] = assay: Antiproliferative activity against human SiHa cells infected with HPV-16 after 72 hrs by flow cytometric analysis; assay type: functional, cell-based; method in brief: as §4
[7] = Antiproliferative activity against human epidermal keratinocytes after 96 hrs by trypan blue staining-based Neubauer haemocytometric analysis; assay type: cell-based; conditions: Keratinocyte; method in brief: as §2
[8] = Cytotoxicity against human CEM cells; assay type: cell-based, CCRF-CEM; conditions: CEM (CCRF-CEM) cells
CCRF-CEM = assay: Cytostatic activity against human CEM cells after 72 hrs by coulter counting analysis; assay type: functional, cell-based; conditions: Homo sapiens, CCRF-CEM, 72 h; method in brief: as §3
[9] = tested on: Human immunodeficiency virus 2; assay: Antiviral activity against Human immunodeficiency virus type 2 ROD infected in human CEM cells assessed as inhibition of virus-induced giant cell formation after 4 to 5 days by microscopic analysis; assay type: functional, organism-based, ISOLATE ROD, CCRF-CEM; conditions: Human immunodeficiency virus 2, ISOLATE ROD, CCRF-CEM; method in brief: as §1
[10] = Antiproliferative activity against human M08 cells infected with HPV-16 after 96 hrs by trypan blue staining-based Neubauer haemocytometric analysis; assay type: functional, cell-based; conditions: M08, 96 h; method in brief: as §2
Human alphaherpesvirus 1 [11] = assay: Antiviral activity against thymidine kinase-deficient acyclovir-resistant Herpes simplex virus KOS infected in HEL cells assessed as inhibition of virus-induced cytopathicity; assay type: functional, organism-based; conditions: Human alphaherpesvirus 1, KOS; method in brief: as §5
Human alphaherpesvirus 1 [12] = assay: Antiviral activity against Herpes simplex virus KOS infected in HEL cells assessed as inhibition of virus-induced cytopathicity; assay type: functional, organism-based; conditions: Human alphaherpesvirus 1, KOS, HEL; method in brief: as §5
[13] = Cytotoxicity against HEL cells assessed as change in cellular morphology by microscopic analysis; assay type: cell-based; conditions: human, read-out: MIC
Method in brief: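 Uninfected HEL monolayers were exposed to compound. Minimal cytotoxic concentration is the concentration causing microscopically visible alteration of cell morphology.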

[14] = Human immunodeficiency virus 1, 3B, CCRF-CEM

| SMILES | EC50 [1, 14] | IC50 (SiHa [2]) | IC50 (L1210; Mus musculus, L1210, 48 h) | IC50 [3] | EC50 (Vaccinia virus) | IC50 (HeLa [4]) | IC50 (HeLa [5]; Homo sapiens, HeLa, 72 h) | EC50 (Human alphaherpesvirus 2) | IC50 (SiHa [6]) | IC50 [7] | CC50 [8] | IC50 (CCRF-CEM) | EC50 [9] | IC50 [10] | EC50 (Human alphaherpesvirus 1 [11]) | EC50 (Human alphaherpesvirus 1 [12]) | MCC [13] | EC50 ([1]; ccrf-cem) | IC50 (L1210; l1210) | IC50 (HeLa [5]; hela) |
| --- | --- | --- | --- | --- | --- | --- | --- | --- | --- | --- | --- | --- | --- | --- | --- | --- | --- | --- | --- | --- |
| C[C@H](NP(=O)(COCCn1cnc2c(N)ncnc21)Oc1cccc2ccccc12)C(=O)OCC(C)(C)C (stereo partly drawn) | 32 nM | 90 nM | 68 nM | 540 nM | 1600 nM | 920 nM | 500 nM | 100 nM | 600 nM | 76 nM | 45 nM | 45 nM | 19 nM | 48 nM | 200 nM | 250 nM | > 100 µM | – | – | – |
| C[C@H](NP(=O)(COCCn1cnc2c(N)ncnc21)N[C@@H](C)C(=O)OCc1ccccc1)C(=O)OCc1ccccc1 | 40 nM | – | 210 nM | – | 5000 nM | 670 nM | – | 250 nM | – | – | 140 nM | 140 nM | 25 nM | – | 600 nM | 700 nM | > 100 µM | – | – | – |
| C[C@H](Cn1cnc2c(N)ncnc21)OCP(=O)(N[C@@H](C)C(=O)OCC(C)(C)C)Oc1cccc2ccccc12 (stereo in doubt; 15) | – | – | – | 7600 nM | 4000 nM | 17000 nM | – | 700 nM | – | – | 6900 nM | 6900 nM | 7 nM | – | 2000 nM | 1500 nM | > 100 µM | 9 nM | 5600 nM | 530 nM |
| C[C@H](NP(=O)(COCCn1cnc2c(N)ncnc21)N[C@@H](C)C(=O)OCC(C)(C)C)C(=O)OCC(C)(C)C | 24 nM | 830 nM | 240 nM | 840 nM | 2700 nM | 1600 nM | 600 nM | 200 nM | 660 nM | 300 nM | 200 nM | 200 nM | 19 nM | 820 nM | 300 nM | 300 nM | > 100 µM | – | – | – |
